Source: ChEMBL document CHEMBL5058577, “EUbOPEN Chemogenomics Library 2 (Multiplex)” (2022)

Test system: HEK-293T
Assay: Multiplex assay against HEK293T
Format: toxicity, cell-based
Details: human
Method in brief: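 At seeding, live cells were stained with Hoechst33342, BioTracker Green Microtubule Cytoskeleton Dye, MitoTracker Red and Annexin V Alexa Fluor 680. After compound addition they were imaged on a CQ1 microscope at 37°C and 5% CO2, and CellPathfinder machine-learning gating sorted them into Hoechst high-intensity objects or normal cells, with normal cells further split into healthy, pyknosed or fragmented nuclei and pyknosed cells into mitotic or apoptotic. Tubulin, mitochondrial-mass and membrane-permeability phenotypes are given as per cents of cells with healthy nuclei.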

[1] = 12 h, 1 µM, compound concentration 1 uM, replicate 1
[2] = 12 h, 1 µM, compound concentration 1 uM, replicate 2
[3] = 12 h, 10 µM, compound concentration 10 uM, replicate 1
[4] = 12 h, 10 µM, compound concentration 10 uM, replicate 2
[5] = 24 h, 1 µM, compound concentration 1 uM, replicate 1
[6] = 24 h, 1 µM, compound concentration 1 uM, replicate 2
[7] = 24 h, 10 µM, compound concentration 10 uM, replicate 1
[8] = 24 h, 10 µM, compound concentration 10 uM, replicate 2
[9] = 48 h, 1 µM, compound concentration 1 uM, replicate 1
[10] = 48 h, 1 µM, compound concentration 1 uM, replicate 2
[11] = 48 h, 10 µM, compound concentration 10 uM, replicate 1
[12] = 48 h, 10 µM, compound concentration 10 uM, replicate 2

`Cc1onc(-c2ccccc2Cl)c1C(=O)N(C)c1ccc(Cl)cc1` was tested, and the “Population Apoptotic (%)” value [1] was 35%, the “Population Fragmented Nuclei (%)” value [1] was 8% and the “Population Healthy Nuclei (%)” value [1] was 79%. For the same compound, the “Population Hoechst High Intensity Objects (%)” value [1] was 9%, the “Population Membrane Permeable-Phenotype (%)” value [1] was 0% and the “Population Mitochondria Different-Phenotype (%)” value [1] was 41%. For the same compound, the “Population Mitotic Cells (%)” value [1] was 64%, the “Population Normal (%)” value [1] was 90% and the “Population Pyknosed Nuclei (%)” value [1] was 12%. For the same compound, the “Population Tubulin-Different-Phenotype (%)” value [1] was 25%, the “Total Cell Count” value [1] was 375 and the “Population Apoptotic (%)” value [2] was 37%. For the same compound, the “Population Fragmented Nuclei (%)” value [2] was 3%, the “Population Healthy Nuclei (%)” value [2] was 84% and the “Population Hoechst High Intensity Objects (%)” value [2] was 6%. The “Population Mitochondria Different-Phenotype (%)” value [2] was 59%, the “Population Mitotic Cells (%)” value [2] was 62% and the “Population Normal (%)” value [2] was 93%. The “Total Cell Count” value [2] was 320, the “Population Apoptotic (%)” value [3] was 38% and the “Population Fragmented Nuclei (%)” value [3] was 7%. For the same compound, the “Population Healthy Nuclei (%)” value [3] was 79%, the “Population Hoechst High Intensity Objects (%)” value [3] was 12% and the “Population Membrane Permeable-Phenotype (%)” value [3] was 0%. For the same compound, the “Population Mitochondria Different-Phenotype (%)” value [3] was 49%, the “Population Mitotic Cells (%)” value [3] was 61% and the “Population Normal (%)” value [3] was 87%. The “Population Pyknosed Nuclei (%)” value [3] was 13%, the “Population Tubulin-Different-Phenotype (%)” value [3] was 43% and the “Total Cell Count” value [3] was 357. For the same compound, the “Population Apoptotic (%)” value [4] was 45%, the “Population Fragmented Nuclei (%)” value [4] was 4% and the “Population Healthy Nuclei (%)” value [4] was 80%. The “Population Hoechst High Intensity Objects (%)” value [4] was 6%, the “Population Mitochondria Different-Phenotype (%)” value [4] was 65% and the “Population Mitotic Cells (%)” value [4] was 54%. The “Population Normal (%)” value [4] was 93%, the “Population Pyknosed Nuclei (%)” value [4] was 14% and the “Population Tubulin-Different-Phenotype (%)” value [4] was 35%. For the same compound, the “Total Cell Count” value [4] was 330, the “Population Apoptotic (%)” value [5] was 23% and the “Population Fragmented Nuclei (%)” value [5] was 9%. The “Population Healthy Nuclei (%)” value [5] was 81%, the “Population Hoechst High Intensity Objects (%)” value [5] was 5% and the “Population Membrane Permeable-Phenotype (%)” value [5] was 1%. The “Population Mitochondria Different-Phenotype (%)” value [5] was 21%, the “Population Mitotic Cells (%)” value [5] was 76% and the “Population Normal (%)” value [5] was 94%. The “Population Pyknosed Nuclei (%)” value [5] was 9%, the “Population Tubulin-Different-Phenotype (%)” value [5] was 14% and the “Total Cell Count” value [5] was 523. For the same compound, the “Population Apoptotic (%)” value [6] was 42%, the “Population Fragmented Nuclei (%)” value [6] was 5% and the “Population Hoechst High Intensity Objects (%)” value [6] was 3%. For the same compound, the “Population Mitochondria Different-Phenotype (%)” value [6] was 44%, the “Population Mitotic Cells (%)” value [6] was 57% and the “Population Normal (%)” value [6] was 96%. The “Population Pyknosed Nuclei (%)” value [6] was 12%, the “Population Tubulin-Different-Phenotype (%)” value [6] was 18% and the “Total Cell Count” value [6] was 383. For the same compound, the “Population Apoptotic (%)” value [7] was 45%, the “Population Fragmented Nuclei (%)” value [7] was 8% and the “Population Healthy Nuclei (%)” value [7] was 79%. For the same compound, the “Population Hoechst High Intensity Objects (%)” value [7] was 5%, the “Population Membrane Permeable-Phenotype (%)” value [7] was 1% and the “Population Mitochondria Different-Phenotype (%)” value [7] was 32%. For the same compound, the “Population Mitotic Cells (%)” value [7] was 54%, the “Population Normal (%)” value [7] was 94% and the “Population Pyknosed Nuclei (%)” value [7] was 12%. For the same compound, the “Population Tubulin-Different-Phenotype (%)” value [7] was 20%, the “Total Cell Count” value [7] was 478 and the “Population Apoptotic (%)” value [8] was 29%. For the same compound, the “Population Fragmented Nuclei (%)” value [8] was 7%, the “Population Healthy Nuclei (%)” value [8] was 82% and the “Population Hoechst High Intensity Objects (%)” value [8] was 3%. For the same compound, the “Population Membrane Permeable-Phenotype (%)” value [8] was 0%, the “Population Mitochondria Different-Phenotype (%)” value [8] was 47% and the “Population Mitotic Cells (%)” value [8] was 70%. The “Population Normal (%)” value [8] was 96%, the “Population Pyknosed Nuclei (%)” value [8] was 9% and the “Total Cell Count” value [8] was 413. For the same compound, the “Population Apoptotic (%)” value [9] was 21%, the “Population Fragmented Nuclei (%)” value [9] was 14% and the “Population Healthy Nuclei (%)” value [9] was 79%. For the same compound, the “Population Hoechst High Intensity Objects (%)” value [9] was 2%, the “Population Membrane Permeable-Phenotype (%)” value [9] was 0% and the “Population Mitochondria Different-Phenotype (%)” value [9] was 11%. For the same compound, the “Population Mitotic Cells (%)” value [9] was 78%, the “Population Normal (%)” value [9] was 97% and the “Population Pyknosed Nuclei (%)” value [9] was 6%. For the same compound, the “Population Tubulin-Different-Phenotype (%)” value [9] was 9%, the “Total Cell Count” value [9] was 932 and the “Population Apoptotic (%)” value [10] was 31%. For the same compound, the “Population Fragmented Nuclei (%)” value [10] was 11%, the “Population Healthy Nuclei (%)” value [10] was 82% and the “Population Membrane Permeable-Phenotype (%)” value [10] was 1%. The “Population Mitochondria Different-Phenotype (%)” value [10] was 23%, the “Population Mitotic Cells (%)” value [10] was 68% and the “Population Pyknosed Nuclei (%)” value [10] was 5%. The “Population Tubulin-Different-Phenotype (%)” value [10] was 12%, the “Total Cell Count” value [10] was 620 and the “Population Apoptotic (%)” value [11] was 33%. The “Population Fragmented Nuclei (%)” value [11] was 14%, the “Population Healthy Nuclei (%)” value [11] was 76% and the “Population Hoechst High Intensity Objects (%)” value [11] was 3%. The “Population Membrane Permeable-Phenotype (%)” value [11] was 1%, the “Population Mitochondria Different-Phenotype (%)” value [11] was 16% and the “Population Mitotic Cells (%)” value [11] was 66%. For the same compound, the “Population Normal (%)” value [11] was 96%, the “Population Pyknosed Nuclei (%)” value [11] was 8% and the “Population Tubulin-Different-Phenotype (%)” value [11] was 15%. The “Total Cell Count” value [11] was 755, the “Population Apoptotic (%)” value [12] was 20% and the “Population Fragmented Nuclei (%)” value [12] was 12%. For the same compound, the “Population Healthy Nuclei (%)” value [12] was 81%, the “Population Membrane Permeable-Phenotype (%)” value [12] was 0% and the “Population Mitochondria Different-Phenotype (%)” value [12] was 25%. The “Population Mitotic Cells (%)” value [12] was 79%, the “Population Pyknosed Nuclei (%)” value [12] was 6% and the “Population Tubulin-Different-Phenotype (%)” value [12] was 16%. For the same compound, the “Total Cell Count” value [12] was 652.
